This note sets out measurements from ChEMBL document CHEMBL3734666, “Lipophilic vancomycin aglycon dimer with high activity against vancomycin-resistant bacteria” (2015).

In assay [1] the test system is Staphylococcus aureus. Kind of assay: Antibacterial activity against methicillin-resistant Staphylococcus aureus ATCC 33591 after 24 hrs by broth micro dilution assay. It is filed as functional. Particulars: ATCC 33591, 24 h. The procedure, abridged:
(§1)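 MIC read against vancomycin-sensitive staphylococci (MSSA, MRSA) and enterococci (VSE), plus vancomycin-resistant staphylococci (VISA) and enterococci (VRE).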

In assay [2] the test system is Staphylococcus aureus. Description: Antibacterial activity against methicillin-sensitive Staphylococcus aureus after 24 hrs by broth micro dilution assay. It is filed as functional. The procedure, abridged: as §1
The subject of assay [3] is Enterococcus faecium. Description: Antibacterial activity against vancomycin-sensitive Enterococcus faecium after 24 hrs by broth micro dilution assay. The format is functional.
Assay [4] relates to Staphylococcus aureus. Kind of assay: Antibacterial activity against vancomycin-intermediate-resistant Staphylococcus aureus […] after 24 hrs by broth micro dilution assay. It is filed as functional. The procedure, abridged: as §1
Assay [5] has as its system Enterococcus faecium. Kind of assay: Antibacterial activity against vancomycin-resistant Enterococcus faecium ATCC 51559 after 24 hrs by broth micro dilution assay. Particulars: ATCC 51559, 24 h. It is filed as functional. Put shortly:
as §1

The nature of assay [6]: Binding affinity to N,N'-diacetyl-Lys-D-Ala-D-Ala (unknown origin) by UV-difference spectroscopy. The procedure, abridged: (§2)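 Binding constants (Ka) measured by UV-difference spectroscopy with the model ligands N,N′-diacetyl-Lys-D-Ala-D-Ala (sensitive) and N,N′-diacetyl-Lys-D-Ala-D-Lac (resistant).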
Assay [7] deals with Staphylococcus aureus. Kind of assay: Bacteriostatic activity against methicillin-resistant Staphylococcus aureus ATCC 33591 at 2 to 4 uM measured after 6 hrs. The format is functional, organism-based.
Assay [8] deals with Staphylococcus aureus. Description: Antibacterial activity against methicillin-resistant Staphylococcus aureus ATCC 33591 infected in human whole blood assessed as bacterial burden at 4 uM after 3 hrs (reference value: 7.0 log10 CFU/ml). The format is functional.
Assay [9] can be described thus: Binding affinity to N,N'-diacetyl-Lys-D-Ala-D-Lac (unknown origin) by UV-difference spectroscopy. Put shortly:
as §2

Assay [10] relates to Staphylococcus aureus. Description: Bacteriostatic activity against methicillin-resistant Staphylococcus aureus ATCC 33591 at 2 to 4 uM measured within 6 hrs. It is filed as functional, organism-based.
For assay [11], the system named is Staphylococcus aureus. Kind of assay: Bactericidal activity against methicillin-resistant Staphylococcus aureus ATCC 33591 assessed as reduction in bacterial burden at 4 uM measured within 3 hrs by time-kill assay. The format is functional. The procedure, abridged:
(§3)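 Time-kill assay on MRSA starting near 8log₁₀ CFU/mL, with compound at 2 and 4 µM. Viable counts were taken over 24 h, including a 3 h point, with a detection limit of <50 CFU/mL.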

The test system of assay [12] is Enterococcus faecium. Kind of assay: Inhibition of peptidoglycan biosynthesis in vancomycin-resistant Enterococcus faecium ATCC 51559 assessed as accumulation of UDP-MurNAc-pp at 5 uM after 60 mins by mass spectrometric analysis. The format is functional, organism-based.
The test system of assay [13] is Staphylococcus aureus. Kind of assay: Antibacterial activity against methicillin-resistant Staphylococcus aureus ATCC 33591 infected in human whole blood assessed as bacterial burden at 2 uM after 3 hrs (reference value: 7.0 log10 CFU/ml). It is filed as functional.
Assay [14] has as its system Staphylococcus aureus. Kind of assay: Bactericidal activity against methicillin-resistant Staphylococcus aureus ATCC 33591 assessed as reduction in bacterial burden at 4 uM measured within 24 hrs by time-kill assay. The format is functional, organism-based. Put shortly: as §3

Converted amounts (≈) assume the structure as drawn. The source made the active and inactive calls. The rule behind the calls is not given here.

With `CN[C@H](CC(C)C)C(=O)N[C@H]1C(=O)N[C@@H](CC(N)=O)C(=O)N[C@H]2C(=O)N[C@H]3C(=O)N[C@H](C(=O)N[C@H](C(=O)O)c4cc(O)cc(O)c4-c4cc3ccc4O)[C@H](O)c3ccc(c(Cl)c3)Oc3cc2cc(c3O)Oc2ccc(cc2Cl)[C@H]1O` [VANCOMYCIN AGLYCON], the MIC was 1 µM (≈ 1.14 µg/mL) against Staphylococcus aureus [1]; 1 µM (≈ 1.14 µg/mL) in the assay with Staphylococcus aureus [2]; 1.8 µM (≈ 2.06 µg/mL) against Enterococcus faecium [3]; 4 µM (≈ 4.58 µg/mL) in the assay on Staphylococcus aureus [4]; above 100 µM against Enterococcus faecium [5].

`CCCCCCCCN(CCCNC(=O)[C@H]1NC(=O)[C@H]2NC(=O)[C@H](NC(=O)[C@@H]3NC(=O)[C@H](CC(N)=O)NC(=O)[C@H](NC(=O)[C@@H](CC(C)C)NC)[C@H](O)c4ccc(c(Cl)c4)Oc4cc3cc(c4O)Oc3ccc(cc3Cl)[C@H]2O)c2ccc(O)c(c2)-c2c(O)cc(O)cc21)CCCNC(=O)C(F)(F)F`: the minimal inhibitory concentration (MIC) is 1 µM (≈ 1.47 µg/mL) against Staphylococcus aureus [1]; 0.8 µM (≈ 1.17 µg/mL) with Staphylococcus aureus [2]; 0.4 µM (≈ 0.586 µg/mL) against Enterococcus faecium [3]; 0.8 µM (≈ 1.17 µg/mL) against Staphylococcus aureus [4]; 6.5 µM (≈ 9.52 µg/mL) in the assay on Enterococcus faecium [5].

With `CN[C@@H](CC(C)C)C(=O)N[C@H]1C(=O)N[C@@H](CC(N)=O)C(=O)N[C@H]2C(=O)N[C@H]3C(=O)N[C@H](C(=O)N[C@@H](C(=O)O)c4cc(O)cc(O)c4-c4cc3ccc4O)[C@H](O)c3ccc(c(Cl)c3)Oc3cc2cc(c3O[C@H]2O[C@@H](CO)[C@H](O)[C@@H](O)[C@@H]2O[C@@H]2C[C@@](C)(N)[C@@H](O)[C@@H](C)O2)Oc2ccc(cc2Cl)[C@H]1O`, the Ka amounted to 1 ×10⁵ /M in [6] and 5 ×10² /M in assay [9]. Besides, the MIC worked out at 0.7 µM (≈ 1.01 µg/mL) in the assay with Staphylococcus aureus [1]; 0.6 µM (≈ 0.87 µg/mL) against Staphylococcus aureus [2]; 0.6 µM (≈ 0.87 µg/mL) in the assay with Enterococcus faecium [3]; 13 µM (≈ 18.8 µg/mL) in the assay on Staphylococcus aureus [4]; 750 µM (≈ 1090 µg/mL) against Enterococcus faecium [5]. Further, the result in the assay with Staphylococcus aureus [7] was inactive. The Activity in the assay on Staphylococcus aureus [8] stood at 1 log10CFU/ml. In addition, in the assay on Staphylococcus aureus [10], the outcome was Active.

`CN[C@H](CC(C)C)C(=O)N[C@H]1C(=O)N[C@@H](CC(N)=O)C(=O)N[C@H]2C(=O)N[C@H]3C(=O)N[C@H](C(=O)N[C@H](C(=O)NCCCCCCCCNC(=O)C(F)(F)F)c4cc(O)cc(O)c4-c4cc3ccc4O)[C@H](O)c3ccc(c(Cl)c3)Oc3cc2cc(c3O)Oc2ccc(cc2Cl)[C@H]1O`: the minimum inhibitory concentration (MIC) came to 2 µM (≈ 2.73 µg/mL) against Staphylococcus aureus [1]; 1 µM (≈ 1.37 µg/mL) in the assay with Staphylococcus aureus [2]; 0.6 µM (≈ 0.82 µg/mL) in the assay with Enterococcus faecium [3]; 0.6 µM (≈ 0.82 µg/mL) against Staphylococcus aureus [4]; 30.5 µM (≈ 41.7 µg/mL) in the assay on Enterococcus faecium [5].

In the case of `CN[C@H](CC(C)C)C(=O)N[C@@H]1C(=O)N[C@H](CC(N)=O)C(=O)N[C@@H]2C(=O)N[C@@H]3C(=O)N[C@@H](C(=O)N[C@H](C(=O)NCCCCCCCCNC(=O)[C@H]4NC(=O)[C@@H]5NC(=O)[C@@H](NC(=O)[C@H]6NC(=O)[C@@H](CC(N)=O)NC(=O)[C@@H](NC(=O)[C@@H](CC(C)C)NC)[C@@H](O)c7ccc(c(Cl)c7)Oc7cc6cc(c7O)Oc6ccc(cc6Cl)[C@@H]5O)c5ccc(O)c(c5)-c5c(O)cc(O)cc54)c4cc(O)cc(O)c4-c4cc3ccc4O)[C@@H](O)c3ccc(c(Cl)c3)Oc3cc2cc(c3O)Oc2ccc(cc2Cl)[C@@H]1O`, the MIC in the assay with Staphylococcus aureus [1] worked out at 0.6 µM (≈ 1.44 µg/mL); against Staphylococcus aureus [2], 0.8 µM (≈ 1.92 µg/mL); with Enterococcus faecium [3], 0.6 µM (≈ 1.44 µg/mL); with Staphylococcus aureus [4] it was 0.2 µM (≈ 0.479 µg/mL); against Enterococcus faecium [5] it was 25.8 µM (≈ 61.8 µg/mL).

Consider `CCCCCCCCN(CCCNC(=O)[C@H]1NC(=O)[C@@H]2NC(=O)[C@@H](NC(=O)[C@H]3NC(=O)[C@@H](CC(N)=O)NC(=O)[C@@H](NC(=O)[C@@H](CC(C)C)NC)[C@@H](O)c4ccc(c(Cl)c4)Oc4cc3cc(c4O)Oc3ccc(cc3Cl)[C@@H]2O)c2ccc(O)c(c2)-c2c(O)cc(O)cc21)CCCNC(=O)[C@@H]1NC(=O)[C@H]2NC(=O)[C@H](NC(=O)[C@@H]3NC(=O)[C@H](CC(N)=O)NC(=O)[C@H](NC(=O)[C@@H](CC(C)C)NC)[C@H](O)c4ccc(c(Cl)c4)Oc4cc3cc(c4O)Oc3ccc(cc3Cl)[C@H]2O)c2ccc(O)c(c2)-c2c(O)cc(O)cc21`, for which the Ka is 1 ×10⁵ /M in [6] and 5.7 ×10³ /M in [9]. Moreover, the minimal inhibitory concentration (MIC) in the assay with Staphylococcus aureus [1] stood at 0.6 µM (≈ 1.5 µg/mL); in the assay on Staphylococcus aureus [2] it was 0.6 µM (≈ 1.5 µg/mL); against Enterococcus faecium [3], 0.5 µM (≈ 1.25 µg/mL); in the assay with Staphylococcus aureus [4], 0.6 µM (≈ 1.5 µg/mL); with Enterococcus faecium [5], 2.5 µM (≈ 6.24 µg/mL). Also, the Activity in the assay on Staphylococcus aureus [11] is reported as 3 log10CFU/ml; in the assay with Staphylococcus aureus [13] it was 4.5 log10CFU/ml. In addition, the inhibition result with Enterococcus faecium [12] is “Active”. Besides, the outcome in the assay on Staphylococcus aureus [14] was Active.

Regarding `CN[C@H](CC(C)C)C(=O)N[C@@H]1C(=O)N[C@H](CC(N)=O)C(=O)N[C@@H]2C(=O)N[C@@H]3C(=O)N[C@@H](C(=O)N[C@H](C(=O)NCCC[N+](C)(C)CCCCCCCC[N+](C)(C)CCCNC(=O)[C@H]4NC(=O)[C@@H]5NC(=O)[C@@H](NC(=O)[C@H]6NC(=O)[C@@H](CC(N)=O)NC(=O)[C@@H](NC(=O)[C@@H](CC(C)C)NC)[C@@H](O)c7ccc(c(Cl)c7)Oc7cc6cc(c7O)Oc6ccc(cc6Cl)[C@@H]5O)c5ccc(O)c(c5)-c5c(O)cc(O)cc54)c4cc(O)cc(O)c4-c4cc3ccc4O)[C@@H](O)c3ccc(c(Cl)c3)Oc3cc2cc(c3O)Oc2ccc(cc2Cl)[C@@H]1O`, the minimal inhibitory concentration (MIC) in the assay with Staphylococcus aureus [1] is 0.3 µM; in the assay on Staphylococcus aureus [2], 0.2 µM; against Enterococcus faecium [3] it was 0.05 µM; in the assay on Staphylococcus aureus [4] it was 0.1 µM; against Enterococcus faecium [5], 48 µM.

Take `CN[C@H](CC(C)C)C(=O)N[C@H]1C(=O)N[C@@H](CC(N)=O)C(=O)N[C@H]2C(=O)N[C@H]3C(=O)N[C@H](C(=O)N[C@H](C(=O)NCCC[N+](C)(C)CCCCCCCC[N+](C)(C)CCCNC(=O)C(F)(F)F)c4cc(O)cc(O)c4-c4cc3ccc4O)[C@H](O)c3ccc(c(Cl)c3)Oc3cc2cc(c3O)Oc2ccc(cc2Cl)[C@H]1O`: the minimal inhibitory concentration (MIC) is 1 µM against Staphylococcus aureus [1]; 1 µM in the assay on Staphylococcus aureus [2]; 0.2 µM in the assay with Enterococcus faecium [3]; 0.5 µM with Staphylococcus aureus [4]; above 100 µM against Enterococcus faecium [5].
